What was measured:
Type in all cases: functional
[1] = species on record: Rattus norvegicus; test: Ratio of ED15HR to that of ED50chol was determined
Procedure, shortened: (§1)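 Cholesterol-fed male Sprague-Dawley rats (1.5% cholesterol, 0.5% cholic acid, 2 weeks) dosed s.c. once daily for 7 days, vehicle 10% m-pyrol/5% ethanol/5% cremaphor/80% water, n = 6/dose, 1.54–9240 nmol/kg/day. Heart rate recorded by lead II ECG under 30 mg/kg pentobarbital. ED15 = dose raising heart rate 15% over vehicle; ratio taken against cholesterol ED50 (50% suppression from vehicle).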

[2] = tested on: Rattus norvegicus; test: Effect upon subcutaneous administration on cholesterol in rat was determined
Procedure, shortened: (§2)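 Male Sprague-Dawley rats on chow with 1.5% cholesterol and 0.5% cholic acid for 2 weeks, then s.c. once daily for 7 days (vehicle 10% m-pyrol, 5% ethanol, 5% cremaphor, 80% water; n = 6/dose), doses 1.54–9240 nmol/kg/day. Plasma TSH measured by rat RIA and cholesterol by clinical analyzer in aortic blood after pentobarbital. ED50 = dose giving 50% suppression from vehicle, in nmol/kg/day.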

[3] = species on record: Rattus norvegicus; test: Ratio of ED50TSH to that of ED50chol was determined; procedure, shortened: as §2
[4] = tested on: Rattus norvegicus; test: Effect upon subcutaneous administration on TSH suppression in rat was determined; procedure, shortened: as §2
[5] = tested on: Rattus norvegicus; test: Effect upon subcutaneous administration on the heart rate in rat was determined; procedure, shortened: as §1

## CC(C)c1cc(Oc2c(Br)cc(CC(=O)O)cc2Br)ccc1O
[1]
  HR/chol: 9.7
[2]
  ED50: 95.4 nM/day/kg
[3]
  TSH/chol: <0.5
[4]
  ED50: <46.2 nM/day/kg
[5]
  ED15: 926 nM/day/kg

## CC(C)c1cc(Oc2c(Cl)cc(CC(=O)O)cc2Cl)ccc1O
[1]
  HR/chol: 13.1
[2]
  ED50: 82 nM/day/kg
[3]
  TSH/chol: 0.4
[4]
  ED50: 38 nM/day/kg
[5]
  ED15: 1077 nM/day/kg

## N[C@H](Cc1cc(I)c(Oc2ccc(O)c(I)c2)c(I)c1)C(=O)O [DETROTHYRONINE]
[1]
  HR/chol: 0.7
[2]
  ED50: 20 nM/day/kg
[3]
  TSH/chol: 0.3
[4]
  ED50: 7 nM/day/kg
[5]
  ED15: 14 nM/day/kg

— ChEMBL document CHEMBL1136772, “Thyroid receptor ligands. 1. Agonist ligands selective for the thyroid receptor beta1” (J Med Chem, 2003)
